Assay outcomes as filed in PubChem.
OX1R antag-1 = OX1R (HCRTR1) antagonists, primary screen, fluorescence, CHO/OX1R cells, Fluo-8 calcium, orexin A | Orexin/Hypocretin receptor type 1 (Homo sapiens), O43613 | Fluo-8 calcium fluorescence | inhibition, % at 5 µM | actives 0.43% (n = 330,000) | AID 434989, 2010;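 active = inhibition above its plate's threshold, mean inhibition of all tested compounds on the plate plus 3 SD, cut at about 37% in these data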;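 note: 0% = orexin A challenge wells and 100% = SB-334867-A antagonist wells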
TAAR1 antagonist = human TAAR1 antagonists, primary screen, Fluo-8 calcium fluorescence, CHO RD-HGA16 cells; antagonist; actives 1.5% (n = 360,000); inhibition, % at 3 µM; Trace amine-associated receptor 1 (Homo sapiens), Q96RJ0;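 active = inhibition above a per-plate cutoff, the mean inhibition of test compounds on that plate plus 3 SD, cut at about 49% in these data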;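 note: 0% = DMSO plus EC80 beta-PEA response and 100% = DMSO alone without agonist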
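Test system – hTAAR1-expressing CHO RD-HGA16 cells, Gα16-coupled · Also added – β-PEA at EC80 concentration, post-compound challenge · Compound – 3 µM, single point · Incubation – dye loading 75 min at 37 °C, then 30 min room temperature · Measured by – Fluo-8 intracellular calcium dye fluorescence, real-time kinetic reads · Benchmarks – vehicle and agonist controls · Replicates – singlicate, one well per test compound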
GPR7 antag = GPR7 receptor antagonists, primary screen, cell-based, fluorescence, single concentration; Neuropeptides B/W receptor type 1 (Homo sapiens), P48145; GPR7-expressing cells, fluorescence antagonist assay; inhibition, % at 4.4 µM; actives 1.1% (n = 290,000); AID 1861, 2009; in the data active = inhibition above about 16%, passing the limit was not always enough;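 note: cells stimulated with the agonist NPW; 0% = agonist with vehicle and 100% = vehicle without agonist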
Target sequence (P48145 whole entry, looked up): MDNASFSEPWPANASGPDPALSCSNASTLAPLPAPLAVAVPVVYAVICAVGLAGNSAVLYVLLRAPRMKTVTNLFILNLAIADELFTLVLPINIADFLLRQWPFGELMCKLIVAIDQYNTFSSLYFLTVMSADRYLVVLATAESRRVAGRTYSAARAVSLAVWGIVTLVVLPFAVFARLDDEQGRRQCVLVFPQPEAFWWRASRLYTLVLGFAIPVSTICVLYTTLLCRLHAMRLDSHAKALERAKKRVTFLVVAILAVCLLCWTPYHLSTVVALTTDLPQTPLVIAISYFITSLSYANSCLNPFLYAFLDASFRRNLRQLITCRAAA
CHO parental Ca = ATP-evoked calcium signal inhibitors, parental CHO, primary screen, counter-screen for OX1R antagonist project, cell-based, fluorescence, Fluo-8 calcium dye; parental CHO-K1, ATP-induced calcium, Fluo-8 fluorescence; inhibition, % at 5.6 µM; actives 0.63% (n = 330,000); AID 463079, 2010;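 active = inhibition above that plate's mean sample inhibition plus 3 SD, cut at about 26% in these data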;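 note: 0% = ATP-challenged DMSO wells and 100% = DMSO wells without ATP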
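Material: parental CHO cells / Compound: single nominal dose of 5.6 µM per compound / Signal: Fluo-8 fluorescence / Replicates: singlicate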
OX1R antag-2 = antagonists of human orexin 1 receptor (OX1R); Orexin/Hypocretin receptor type 1 (Homo sapiens), O43613; OX1R-expressing cells, FRET antagonist read-out; inhibition, % at 6.6 µM; actives 1.8% (n = 330,000); AID 485270, 2010; in the data active = inhibition mostly above about 38%, no sharp cut-off; inactive = mostly below about 40%;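 note: 0% = agonist challenge alone and 100% = reference antagonist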
TAAR1 ag = human TAAR1 agonists, primary screen, Fluo-8 calcium fluorescence, CHO RD-HGA16 cells; Trace amine-associated receptor 1 (Homo sapiens), Q96RJ0; activation, % at 3 µM; actives 0.99% (n = 360,000); vehicle wells 0%, saturating PEA agonist 100%;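 active = activation above the mean activation of all test compounds in the run plus 3 SD, cut at about 38% in these data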
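Test system: RD-HGA16 (CHO) cells co-expressing Gα16 and hTAAR1 | Doses: Single dose, 3 µM | Schedule: 17-24 h seeding, 75 min 37 °C dye, 30 min RT | Evaluation: % activation from peak over basal fluorescence ratio, DMSO-to-PEA scaled | Technique: Kinetic Fluo-8 calcium fluorescence | Benchmarks: Low control DMSO, high control PEA (EC100)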
TAAR1 ag conf = human TAAR1 agonists, retest of hits, confirmation, Fluo-8 calcium fluorescence, CHO RD-HGA16 cells; actives 82% (n = 2,400); AID 651783, 2012; shares compounds with TAAR1 ag; scaled: DMSO 0%, maximal phenethylamine 100%; activation, % at 3 µM;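 active = activation above a cutoff set at the run's mean compound activation plus 3 SD, cut at about 39% in these data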
Ga16 ag counter = nonselective calcium mobilization agonists, CHO-Ga16 cells, counter-screen for hTAAR1 agonist project, cell-based, fluorescence, CHO-Ga16 parental line; Fluo-8 calcium fluorescence; normalized to maximal ATP response, DMSO zero; activation, % at 3 µM; AID 651787, 2012; actives 50% (n = 2,400); shares compounds with TAAR1 ag;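 active = activation above the run cutoff, the mean activation over all tested wells plus 3 SD, cut at about 12% in these data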;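 note: 0% = DMSO wells and 100% = maximal ATP response on the peak over basal ratio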
TAAR1 desensitize = TAAR1 desensitization by agonist hits, confirmation, counter-screen for TAAR1 agonist project, cell-based, fluorescence, tachyphylaxis | shares compounds with TAAR1 ag | CHO RD-HGA16 hTAAR1, Fluo-8 calcium, beta-PEA response inhibition | inhibition, % at 3 µM | actives 46% (n = 2,400);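 active = inhibition above the run cutoff, the mean inhibition of all test compounds plus 3 SD, cut at about 49% in these data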;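 note: beta-PEA stimulus applied at its EC80; loss of beta-PEA calcium signal after compound pretreatment read as receptor desensitization; 0% = DMSO with beta-PEA at EC80 and 100% = DMSO alone without agonist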
Ga16 antag count = inhibition of ATP-evoked calcium response in CHO-Ga16 cells, counter-screen for TAAR1 agonist project, cell-based, fluorescence; shares compounds with TAAR1 ag; CHO-Ga16 ATP-induced calcium, Fluo-8 fluorescence; inhibition, % at 3 µM; actives 39% (n = 2,400);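 active = inhibition above the plate's mean compound inhibition plus 3 SD, computed per plate, cut at about 22% in these data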;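 note: 0% = EC80 ATP with DMSO and 100% = DMSO wells without ATP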
The depositor's hits bear a star; ! = not confirmed by another sample. Sampled rows, rich in hits. Any-hit rate of the full collection: about 4.5%.

For COc1ccccc1CN(Cc1nc2ccccc2c(=O)[nH]1)C(=O)Nc1ccc(C)cc1 the results were OX1R antag-1 -37.8, TAAR1 antagonist 18.7, GPR7 antag -10.4, CHO parental Ca -25.2, OX1R antag-2 19.6 and TAAR1 ag 14.1.
For CCCCCCCC/C=C\CCCCCCCC(=O)O the results were OX1R antag-1 -10.2, TAAR1 antagonist -5.0, CHO parental Ca -4.0, OX1R antag-2 3.6 and TAAR1 ag 1.5.
For O=C(CN1CCN(S(=O)(=O)c2ccccc2)CC1)Nc1ccc(Cl)c([N+](=O)[O-])c1 the results were OX1R antag-1 -13.2, TAAR1 antagonist 43.2, CHO parental Ca 1.9, OX1R antag-2 23.2 and TAAR1 ag 11.0.
For Cc1ccc(C(=O)Nc2ccc(S(=O)(=O)NC3=NCCCCC3)cc2)cc1S(=O)(=O)N1CCOCC1 the results were OX1R antag-1 -16.0, TAAR1 antagonist -15.6, CHO parental Ca -9.9, OX1R antag-2 2.7 and TAAR1 ag 0.6.
Screening COc1cccc(/C=N/NC(=O)C(=O)NCc2ccco2)c1OC returned OX1R antag-1 -17.5, TAAR1 antagonist -11.7, GPR7 antag -4.7, CHO parental Ca -19.9, OX1R antag-2 14.0 and TAAR1 ag -0.1.
Screening O=c1c(NCCc2ccccc2)c(-c2ccccc2)c1=O returned OX1R antag-1 -8.0, TAAR1 antagonist -2.0, GPR7 antag 9.7, CHO parental Ca 29.3, OX1R antag-2 3.6 and TAAR1 ag 14.4.
`O=C(O)CNc1nc(-c2ccccc2)nc2ccccc12` gave OX1R antag-1 4.4, TAAR1 antagonist 2.8, GPR7 antag -3.9, CHO parental Ca -2.3, OX1R antag-2 15.7 and TAAR1 ag 8.4.
For CN(C[C@H](Cc1ccccc1)N(C[C@H](Cc1cccc2ccccc12)N(CCc1ccccc1)N=O)N=O)N=O the results were OX1R antag-1 -37.0, TAAR1 antagonist -5.3, CHO parental Ca -19.2, OX1R antag-2 6.2, TAAR1 ag 69.4*!, TAAR1 ag conf 46.5*, Ga16 ag counter 0.5, TAAR1 desensitize 4.8 and Ga16 antag count 9.5.
Screening O=C(CSC(=S)N1CCCC1)NCCc1ccccc1 returned OX1R antag-1 1.9, TAAR1 antagonist 87.5*, CHO parental Ca -5.1, OX1R antag-2 10.6, TAAR1 ag 97.4*, TAAR1 ag conf 87.9*, Ga16 ag counter 3.1, TAAR1 desensitize 98.1* and Ga16 antag count 6.2.
NC(Cc1ccc(Cl)cc1)c1csc(Nc2nccc(C(F)(F)F)n2)n1 (stereo not drawn) was read as TAAR1 antagonist 38.5, TAAR1 ag 55.2*, TAAR1 ag conf 88.3*, Ga16 ag counter 62.1*, TAAR1 desensitize 74.1* and Ga16 antag count 73.1*.
